Measured values from ChEMBL document CHEMBL3351723, “New derivatives of lupane triterpenoids disturb breast cancer mitochondria and induce cell death” (Bioorg Med Chem, 2014).
Activity calls are given as the source filed them. No cut-off for these calls is given here.

Experiments:
Liver microsome [1] = experiment: Effect on mitochondrial transmembrane potential in Wistar Han rat liver mitochondria energized with succinate assessed as mitochondrial transmembrane electropotential at 1.333 ug/mg of protein (reference value: 216.0 +/- 7.4 mV); type: functional
Outline: (§1)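 Isolated male Wistar rat liver mitochondria (1.5 mg protein) in 125 mM sucrose, 65 mM KCl, 5 mM KH2PO4, 2.5 mM MgCl2, 5 mM HEPES pH 7.4, 30°C, with 3 μM TPP+. Compound added for 1 min, then 10 mM succinate plus 3 μM rotenone. State 3 started with ADP (83.3 nmol/mg protein). ΔΨ read with a TPP+-selective electrode and calculated by the Kamo equation without binding correction.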

[2] = Induction of apoptosis in human MCF12A cells assessed as distribution of mitochondrial polarization and morphology at 0.25 ug/ml after 6 hrs by confocal microscopy; type: cell-based; details: mcf-12a
Outline: (§2)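 Cells were seeded on glass coverslips and left to attach for 24 h. They were then exposed to vehicle or 0.25 μg/ml compound for 6 h. For the last 30 min they were loaded with 100 nM TMRM in saline buffer with 15 mM glucose, and the probe was kept present during imaging. Mitochondrial polarization and morphology were imaged by fluorescence microscopy, and the TMRM fluorescence standard deviation was quantified. Four independent preparations, mean ± SEM.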

Liver microsome [3] = experiment: Effect on mitochondrial transmembrane potential in Wistar Han rat liver mitochondria energized with succinate assessed as mitochondrial transmembrane electropotential at 0.667 ug/mg of protein (reference value: 204.2 +/- 5.6 mV); type: functional
Liver microsome [4] = experiment: Effect on mitochondrial transmembrane potential in Wistar Han rat liver mitochondria energized with succinate assessed as time duration of lag phase at 0.067 ug/mg of protein (reference value: 33.0 +/- 4.6 sec); type: functional; outline: as §1
Liver microsome [5] = experiment: Effect on mitochondrial transmembrane potential in Wistar Han rat liver mitochondria energized with succinate assessed as time duration of lag phase at 0.133 ug/mg of protein (reference value: 33.0 +/- 4.6 sec); type: functional; outline: as §1
Liver microsome [6] = experiment: Effect on mitochondrial transmembrane potential in Wistar Han rat liver mitochondria energized with succinate assessed as ADP depolarization at 1.333 ug/mg of protein (reference value: 25.3 +/- 2.1 mV); type: functional
Liver microsome [7] = experiment: Effect on mitochondrial transmembrane potential in Wistar Han rat liver mitochondria energized with succinate assessed as time duration of lag phase at 0.667 ug/mg of protein (reference value: 33.0 +/- 4.6 sec); type: functional; outline: as §1
MDA-MB-231 = experiment: Cytotoxicity against human MDA-MB-231 cells at 0.125 to 2 ug/ml after 1 to 5 days by sulforhodamine B assay; type: functional, cell-based
Outline: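 Sulforhodamine B growth assay in high-glucose DMEM with 10% FBS. Cancer cells seeded at 1×10^4 cells/ml; compound (0.125–2 μg/ml) added 24 h after seeding and left for 1, 3 or 5 days. Cells fixed, total mass stained. Expressed as % of untreated cells at the same time point. Mean ± SEM, five independent experiments.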

BJ = experiment: Induction of apoptosis in human BJ cells assessed as distribution of mitochondrial polarization and morphology at 0.25 ug/ml after 6 hrs by confocal microscopy; type: cell-based; outline: as §2
Liver microsome [8] = experiment: Effect on mitochondrial transmembrane potential in Wistar Han rat liver mitochondria energized with succinate assessed as mitochondrial transmembrane electropotential at 0.06 ug/mg of protein (reference value: 204.2 +/- 5.6 mV); type: functional
Liver microsome [9] = experiment: Effect on mitochondrial transmembrane potential in Wistar Han rat liver mitochondria energized with succinate assessed as ADP depolarization at 0.067 ug/mg of protein (reference value: 23.9 +/- 3.3 mV); type: functional
Liver microsome [10] = experiment: Effect on mitochondrial transmembrane potential in Wistar Han rat liver mitochondria energized with succinate assessed as mitochondrial transmembrane electropotential at 1.333 ug/mg of protein (reference value: 198.0 +/- 5.6 mV); type: functional; outline: as §1
Liver microsome [11] = experiment: Effect on mitochondrial transmembrane potential in Wistar Han rat liver mitochondria energized with succinate assessed as ADP depolarization at 0.333 ug/mg of protein (reference value: 23.9 +/- 3.3 mV); type: functional
Liver microsome [12] = experiment: Effect on mitochondrial transmembrane potential in Wistar Han rat liver mitochondria energized with succinate assessed as mitochondrial transmembrane electropotential at 0.133 ug/mg of protein (reference value: 198.0 +/- 5.6 mV); type: functional
Liver microsome [13] = experiment: Effect on mitochondrial transmembrane potential in Wistar Han rat liver mitochondria energized with succinate assessed as mitochondrial transmembrane electropotential at 0.667 ug/mg of protein (reference value: 198.0 +/- 5.6 mV); type: functional
Liver microsome [14] = experiment: Effect on mitochondrial transmembrane potential in Wistar Han rat liver mitochondria energized with succinate assessed as ADP depolarization at 0.667 ug/mg of protein (reference value: 23.9 +/- 3.3 mV); type: functional
Liver microsome [15] = experiment: Effect on mitochondrial transmembrane potential in Wistar Han rat liver mitochondria energized with succinate assessed as ADP depolarization at 0.067 ug/mg of protein (reference value: 34.6 +/- 1.9 mV); type: functional
Liver microsome [16] = experiment: Effect on mitochondrial transmembrane potential in Wistar Han rat liver mitochondria energized with succinate assessed as ADP depolarization at 0.133 ug/mg of protein (reference value: 34.6 +/- 1.9 mV); type: functional
Liver microsome [17] = experiment: Effect on mitochondrial transmembrane potential in Wistar Han rat liver mitochondria energized with succinate assessed as time duration of lag phase at 0.133 ug/mg of protein Rvb = 46.7 +/- 3.9 sec); type: functional; outline: as §1
Liver microsome [18] = experiment: Effect on mitochondrial transmembrane potential in Wistar Han rat liver mitochondria energized with succinate assessed as mitochondrial transmembrane electropotential at 0.133 ug/mg of protein (reference value: 220.6 +/- 2.5 mV); type: functional
Liver microsome [19] = experiment: Effect on mitochondrial transmembrane potential in Wistar Han rat liver mitochondria energized with succinate assessed as mitochondrial transmembrane electropotential at 0.06 ug/mg of protein (reference value: 220.6 +/- 2.5 mV); type: functional
Liver microsome [20] = experiment: Effect on mitochondrial transmembrane potential in Wistar Han rat liver mitochondria energized with succinate assessed as ADP depolarization at 0.333 ug/mg of protein (reference value: 34.6 +/- 1.9 mV); type: functional
Liver microsome [21] = experiment: Effect on mitochondrial transmembrane potential in Wistar Han rat liver mitochondria energized with succinate assessed as time duration of lag phase at 1.333 ug/mg of protein Rvb = 46.7 +/- 3.9 sec); type: functional; outline: as §1
Liver microsome [22] = experiment: Effect on mitochondrial transmembrane potential in Wistar Han rat liver mitochondria energized with succinate assessed as mitochondrial transmembrane electropotential at 0.333 ug/mg of protein (reference value: 220.6 +/- 2.5 mV); type: functional
Liver microsome [23] = experiment: Effect on mitochondrial transmembrane potential in Wistar Han rat liver mitochondria energized with succinate assessed as ADP depolarization at 1.333 ug/mg of protein (reference value: 34.6 +/- 1.9 mV); type: functional
Liver microsome [24] = experiment: Effect on mitochondrial transmembrane potential in Wistar Han rat liver mitochondria energized with succinate assessed as time duration of lag phase at 0.667 ug/mg of protein Rvb = 46.7 +/- 3.9 sec); type: functional; outline: as §1

With `C=C(C)[C@@H]1CC[C@]2(COC(=O)C[n+]3ccc(N(C)C)cc3)CC[C@]3(C)[C@H](CC[C@@H]4[C@@]5(C)CC[C@H](OC(=O)C[n+]6ccc(N(C)C)cc6)C(C)(C)[C@@H]5CC[C@]43C)[C@@H]12.[Cl-].[Cl-]` the Activity (Liver microsome [1]) was 201 mV.
With `C=C(C)[C@@H]1CC[C@]2(COC(=O)CC[n+]3ccc(N(C)C)cc3)CC[C@]3(C)[C@H](CC[C@@H]4[C@@]5(C)CC[C@H](OC(=O)CC[n+]6ccc(N(C)C)cc6)C(C)(C)[C@@H]5CC[C@]43C)[C@@H]12.[Cl-].[Cl-]` the Activity [2] was “Non-toxic”, the Activity (Liver microsome [3]) was 205 mV and the TIME (Liver microsome [4]) was 0.009 h. The TIME (Liver microsome [5]) was 0.00867 h, the Activity (Liver microsome [6]) was 20.3 mV and the TIME (Liver microsome [7]) was 0.00894 h. The inhibition (MDA-MB-231) was “Active”, the Activity (BJ) was “Non-toxic” and the Activity (Liver microsome [8]) was 206 mV.
In the case of `C=C(C)[C@@H]1CC[C@]2(COC(=O)C(CC)[n+]3ccc(N(C)C)cc3)CC[C@]3(C)[C@H](CC[C@@H]4[C@@]5(C)CC[C@H](OC(=O)C(CC)[n+]6ccc(N(C)C)cc6)C(C)(C)[C@@H]5CC[C@]43C)[C@@H]12` (stereo partly specified), the Activity (Liver microsome [9]) is reported as 22.3 mV, the Activity (Liver microsome [10]) is reported as 190 mV and the Activity (Liver microsome [11]) is reported as 23.2 mV. It also gave an Activity (Liver microsome [12]) of 197 mV, an Activity (Liver microsome [13]) of 193 mV and an Activity (Liver microsome [14]) of 23 mV.
`C=C(C)[C@@H]1CC[C@]2(COC(=O)C[N+](C)(C)C(C)C)CC[C@]3(C)[C@H](CC[C@@H]4[C@@]5(C)CC[C@H](OC(=O)C[N+](C)(C)C(C)C)C(C)(C)[C@@H]5CC[C@]43C)[C@@H]12.[Cl-].[Cl-]` gave an Activity (Liver microsome [15]) of 31.5 mV, an Activity (Liver microsome [16]) of 30.3 mV and a TIME (Liver microsome [17]) of 0.0137 h. It also gave an Activity (Liver microsome [18]) of 217 mV, an Activity (Liver microsome [19]) of 217 mV and an Activity (Liver microsome [20]) of 28.8 mV. For the same compound, the TIME (Liver microsome [21]) was 0.0144 h, the Activity (Liver microsome [22]) was 213 mV and the Activity (Liver microsome [23]) was 19.8 mV. It also gave a TIME (Liver microsome [24]) of 0.0146 h.
